ChEMBL document CHEMBL1145774, “Synthesis and biological effects of novel 2-amino-3-naphthoylthiophenes as allosteric enhancers of the A1 adenosine receptor” (J Med Chem, 2003)

Columns and labels:
[1] = target: T1, Adenosine receptor A1 (Homo sapiens) (UniProt P30542); assay: Percent change in cAMP content of CHO (Chinese hamster ovary) cells expressing human Adenosine A1 receptor at 0.01 uM; assay type: functional, cell-based
T1 sequence (whole entry): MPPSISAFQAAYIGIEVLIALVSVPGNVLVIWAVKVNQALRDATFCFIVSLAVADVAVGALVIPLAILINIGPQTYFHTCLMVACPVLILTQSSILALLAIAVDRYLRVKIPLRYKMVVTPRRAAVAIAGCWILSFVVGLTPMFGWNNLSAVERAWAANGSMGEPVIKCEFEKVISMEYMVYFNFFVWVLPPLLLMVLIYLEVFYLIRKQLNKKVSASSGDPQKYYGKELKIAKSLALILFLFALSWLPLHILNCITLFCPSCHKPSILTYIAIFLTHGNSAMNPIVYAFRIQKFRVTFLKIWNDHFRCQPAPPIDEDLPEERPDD
Summary of the method: (§1)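 CHO cells stably expressing human A1 receptor (~8000 fmol/mg protein) were grown in Ham's F-12 with 10% FBS and G-418 for 48 h to confluence. HCl (50 mM final) stopped the reaction, and cAMP was measured by radioimmunoassay. Values are % change versus no-compound control, mean ± SEM of six experiments.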

[2] = target: T1, Adenosine receptor A1 (Homo sapiens); assay: Percent change in cAMP content of CHO (Chinese hamster ovary) cells expressing human Adenosine A1 receptor at 0.1 uM; assay type: functional, cell-based; summary of the method: as §1
[3] = target: T1, Adenosine receptor A1 (Homo sapiens); assay: Percent change in cAMP content of CHO (Chinese hamster ovary) cells expressing human Adenosine A1 receptor at 10 uM; assay type: functional, cell-based; summary of the method: as §1
[4] = target: T2, Adenosine receptor A3 (Homo sapiens) (UniProt P0DMS8); assay: Ability to displace the binding of [3H]-MRE 3008-F20 to the ligand binding site of CHO:hA3 (human Adenosine receptor) at concentration of 10 uM
T2 sequence (whole entry): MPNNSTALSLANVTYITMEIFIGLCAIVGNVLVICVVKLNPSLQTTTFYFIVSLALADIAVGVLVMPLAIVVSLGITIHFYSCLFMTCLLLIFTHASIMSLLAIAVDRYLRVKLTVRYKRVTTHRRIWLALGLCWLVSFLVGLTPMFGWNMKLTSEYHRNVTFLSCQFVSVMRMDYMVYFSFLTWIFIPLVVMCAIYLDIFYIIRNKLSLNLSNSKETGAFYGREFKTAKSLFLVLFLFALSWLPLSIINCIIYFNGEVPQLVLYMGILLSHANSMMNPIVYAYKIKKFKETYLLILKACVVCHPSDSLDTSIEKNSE
Summary of the method: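 Assays used 2 nM [3H]MRE 3008F20 on CHO:hA3 membranes (100 µg protein, ADA-treated) for 150 min at 4 °C, in Tris-HCl with MgCl2 and 1 mM EDTA, pH 7.4, with compound from DMSO (1% final). Bound ligand was separated by filtration. Results are % displacement by 10 µM compound, ±STD, n = 3.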

[5] = target: T1, Adenosine receptor A1 (Homo sapiens); assay: Ability to displace the binding of [3H]DPCPX to the ligand binding site of CHO:hA1 (human Adenosine A1 receptor) at concentration of 10 uM
Summary of the method: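 Membranes came from hypotonic lysis of CHO:hA1 cells, a 100 000g pellet and ADA 2 U/mL treatment for 30 min at 37 °C. Membranes (100 µg protein) were incubated with 1 nM [3H]DPCPX in Tris-HCl pH 7.4 for 150 min at 25 °C, with compound added from DMSO (1% final). Nonspecific binding was taken with 1 µM DPCPX, and bound ligand was separated on GF/B filters.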

[6] = target: Adenosine receptor A2a (Homo sapiens) (UniProt P29274); assay: Ability to displace the binding of [3H]-ZM 241385, to the ligand binding site of CHO:hA2A (human Adenosine A2A receptor) at concentration of 10 uM
Adenosine receptor A2a (Homo sapiens), sequence (P29274 whole entry): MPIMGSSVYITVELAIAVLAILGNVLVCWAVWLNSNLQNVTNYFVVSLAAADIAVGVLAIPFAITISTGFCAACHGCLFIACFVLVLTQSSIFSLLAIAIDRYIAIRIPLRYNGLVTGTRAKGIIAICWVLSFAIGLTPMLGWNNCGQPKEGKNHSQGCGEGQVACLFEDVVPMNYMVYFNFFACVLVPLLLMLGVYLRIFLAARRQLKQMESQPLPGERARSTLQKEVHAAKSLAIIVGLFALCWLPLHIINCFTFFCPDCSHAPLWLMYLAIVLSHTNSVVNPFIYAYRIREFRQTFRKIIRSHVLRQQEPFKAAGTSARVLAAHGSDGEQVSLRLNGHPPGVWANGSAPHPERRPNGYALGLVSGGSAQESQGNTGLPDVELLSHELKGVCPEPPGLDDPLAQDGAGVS
Summary of the method: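 CHO:hA2A membranes (100 µg protein, ADA-treated) were incubated with 2 nM [3H]ZM 241385 in Tris-HCl with MgCl2, pH 7.4, for 60 min at 4 °C, with compound from DMSO (1% final). Nonspecific binding was taken with 1 µM ZM241385. After filtration, results are % displacement by 10 µM compound, ±STD, n = 3.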

[7] = target: T1, Adenosine receptor A1 (Homo sapiens); assay: Percent change in cAMP content of CHO (Chinese hamster ovary) cells expressing human Adenosine A1 receptor at 1 uM; assay type: functional, cell-based; summary of the method: as §1
[8] = target: T1, Adenosine receptor A1 (Homo sapiens); assay: Dissociation rate of [3H]CCPA from Adenosine A1 receptor expressing CHO cells at 10 uM as percent t1/2; assay type: cell-based
Summary of the method: (§2)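 [3H]CCPA was bound to ADA-treated CHO:hA1 membranes in 50 mM Tris-HCl pH 7.4 at 25 °C. Dissociation was started by adding R-PIA (1 µM) with test agent (10 µM), and specific binding was measured 2–180 min afterwards. Kinetic fits gave t1/2 and K-1, expressed as % change from control. Values are the mean of three experiments.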

[9] = target: T1, Adenosine receptor A1 (Homo sapiens); assay: Dissociation of [3H]CCPA from Adenosine A1 receptor in CHO cells at 10 uM as percent K-1; assay type: cell-based; summary of the method: as §2
[10] = target: T1, Adenosine receptor A1 (Homo sapiens); assay: Percent change in cAMP in CHO cells expressing human Adenosine A1 receptor at 1 uM; assay type: functional, cell-based; summary of the method: as §1

Row | Compound | Change [1] [%] | Change [2] [%] | Change [3] [%] | inhibition [4] [%] | inhibition [5] [%] | inhibition [6] [%] | Change [7] [%] | T1/2 increase [8] [%] | K-1 decrease [9] [%] | Change [10] [%]
1 | COc1ccc(C(=O)c2c(N)sc3c2CCC3)c2ccccc12 | -6 | -3 | -35 | 57 | 19 | -0 | -8 | – | – | –
2 | Cc1sc(N)c(C(=O)c2cccc3ccccc23)c1C | -0.6 | -3 | -45 | 18 | -0 | -0 | – | 85 | 46 | 6
3 | Nc1sc2c(c1C(=O)c1ccc(I)c3ccccc13)CCC2 | -6 | -8 | -75 | -0 | 3.3 | -0 | -22 | 41 | 29 | –
4 | Nc1sc2c(c1C(=O)c1ccc(Br)c3ccccc13)CCC2 | 3 | 19 | -67 | 22 | -0 | -0 | -14 | 4 | 4 | –
5 | Cc1sc(N)c(C(=O)c2cc(C)c3cc(Cl)ccc3c2)c1C | -0 | -0 | -24 | -0 | 4 | -0 | -18 | – | – | –
6 | Nc1sc2c(c1C(=O)c1ccc(Cl)c3ccccc13)CCC2 | -10 | 15 | -55 | -0 | -0 | -0 | -27 | 43 | 30 | –
7 | Nc1sc2c(c1C(=O)c1ccc3ccccc3c1)CCN(Cc1ccccc1)C2 | -11 | -12 | -60 | 22 | 2.5 | -0 | -18 | – | – | –
8 | Nc1sc2c(c1C(=O)c1ccc(Br)c3ccccc13)CCCC2 | -6 | -10 | -72 | 48.5 | 12 | 3 | -29 | 43 | 30 | –
9 | Nc1sc2c(c1C(=O)c1ccc3ccccc3c1)CCN(Cc1ccccc1F)C2 | -3 | -3 | -31 | -0 | 3 | -0 | -10 | – | – | –
10 | Nc1sc2c(c1C(=O)c1cccc3ccccc13)CCC2 | -0.6 | -6 | -60 | -0 | 8 | -0 | -29 | -0 | -0 | –
11 | Nc1sc2c(c1C(=O)c1ccc3ccccc3c1)CCCC2 | -13 | -24 | -42 | -0 | 3.3 | -0 | -28 | 10 | 9 | –
12 | Nc1sc2ccccc2c1C(=O)c1cccc2ccccc12 | 17 | 9 | -37 | 19 | 13.5 | -0 | 1 | – | – | –
13 | Cc1sc(N)c(C(=O)c2cccc(C(F)(F)F)c2)c1C | -1 | -7 | -50 | 21 | -0 | -0 | -13 | 43 | 30 | –
14 | Nc1sc2c(c1C(=O)c1ccc(I)c3ccccc13)CCCC2 | -3 | -4 | -67 | 48 | 15.3 | 3 | -24 | 60 | 38 | –
15 | Nc1sc2c(c1C(=O)c1ccc3ccccc3c1)CCC2 | -19 | -14 | -51 | 54 | 14.5 | -0 | -15 | 42 | 29 | –
16 | Nc1sc2c(c1C(=O)c1ccc(Cl)c3ccccc13)CCCC2 | -11 | 3 | -44 | 30.5 | 4.8 | -0 | -25 | 36 | 27 | –
17 | Cc1sc(N)c(C(=O)c2ccc3ccccc3c2)c1C | -1 | -4 | -28 | -0 | -0 | -0 | -8 | – | – | –
18 | Nc1sc2c(c1C(=O)c1cccc3ccccc13)CCCC2 | -11 | -15 | -52 | 34.5 | 2 | -0 | -22 | 29 | 23 | –
19 | Cc1cc(C(=O)c2c(N)sc3c2CCC3)cc2ccccc12 | -0 | -7 | -34 | -0 | 6 | -0 | -13 | – | – | –
